Experimental findings from paper PMC10172704 (Poultry Science, 2023) are described below.

Assay in all cases: Microdilution broth MIC/MBC
What all share (settings): synthesized identified peptides
(In broth dilution the organism is exposed to a series of concentrations in liquid medium.)

For one test, the system named is S. aureus ATCC 29213. The format is cell-based, Staphylococcus aureus. The method in brief: (§1)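 Broth microdilution per CLSI guideline, modified. Strains grown 18 h on tryptic soy agar, adjusted to 0.5 McFarland, then diluted in 0.85% NaCl to about 5 × 10^5 CFU/mL final. Suspension mixed with test compound in microplate wells and incubated 37°C, 18 h. Growth inhibition read at 600 nm. Positive control: 20 µg/mL kanamycin. Experiments done 3 times.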

The next test relates to B. cereus DMST 5040. The test is classed as cell-based, Bacillus cereus. Put shortly: as §1
The subject of the next test is S. Typhimurium TISTR 292. The format is cell-based, Salmonella typhimurium. The method in brief:
as §1

The next test relates to E. coli TISTR 780. The format is cell-based. The method in brief:
as §1

Ends that are not written are not given here.

For orientation: MIC means the lowest concentration found to suppress growth. On to KGGDLGLFEPTL [KGGDLGLFEPTL], for which the MIC with S. aureus ATCC 29213 was 2 mM; against B. cereus DMST 5040 it was 2 mM; in the test on S. Typhimurium TISTR 292, 2 mM; against E. coli TISTR 780, greater than 4 mM.
In the case of HAAHTTGLGGPF [HAAHTTGLGGPF], the MIC in the test with S. aureus ATCC 29213, in the test on B. cereus DMST 5040, in the test with S. Typhimurium TISTR 292 and in the test with E. coli TISTR 780 was greater than 4 mM in each case.
Regarding VTLKVPGVTL [VTLKVPGVTL], the minimal inhibitory concentration (MIC) in the test on S. aureus ATCC 29213, in the test on B. cereus DMST 5040, with S. Typhimurium TISTR 292 and with E. coli TISTR 780 was greater than 4 mM each time.
Take KVLPLPFGGRSPGGGA [KVLPLPFGGRSPGGGA]: the MIC in the test with S. aureus ATCC 29213, in the test on B. cereus DMST 5040, against S. Typhimurium TISTR 292 and in the test with E. coli TISTR 780 was greater than 4 mM in each case.
As to CASALLGA [CASALLGA], the MIC in the test with S. aureus ATCC 29213 was 4 mM; against B. cereus DMST 5040 it was 4 mM; against S. Typhimurium TISTR 292, 4 mM; against E. coli TISTR 780, greater than 4 mM.
